UPR CHOP act: activators of apoptotic arm of unfolded protein response (CHOP). CHO-CHOP luciferase reporter, UPR activation, luminescence; percent of tunicamycin response over DMSO baseline. actives 0.34% (n = 330,000). AID 449763. activation, % at 10 µM;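 active = at 10 µM dose, activation of 40% or more, normalized to positive control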;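 note: 100% = tunicamycin at 10 µg/mL and 0% = DMSO alone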
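measured by = luciferase luminescence | assay system = CHO-CHOP cells, stable luciferase reporter of PERK-eIF2a-CHOP signalling | amount = 500 reporter cells seeded per well | timing = 6 h compound exposure at 37 °C after overnight seeding | controls = positive tunicamycin 10 µg/mL, negative DMSO alone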
UPR XBP1 act: adaptive UPR (XBP1) activation | actives 0.33% (n = 330,000) | CHO-XBP1 luciferase reporter, IRE1-XBP1 UPR activation, luminescence; percent of tunicamycin response, DMSO as zero | AID 463104 | activation, % at 20 µM;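 active = versus positive control, 20 µM dose yields 30% or more activation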;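 note: 100% = tunicamycin at 10 µg/mL and 0% = DMSO only wells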
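Material – CHO cell line with stable XBP1 luciferase reporter · Buffer or medium – F12 plus 10% FBS · Compound – single point, 20 µM final compound, 1% DMSO · Schedule – 16-18 h cell attachment at 37 °C, then 6 h compound exposure · Signal – Steady-Glo luminescence read · Benchmarks – high control tunicamycin 10 µg/mL final, low control DMSO vehicle only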
CHOP inhibitor: blocks CHOP induction under ER stress; CHO-K1 CHOP-promoter luciferase, tunicamycin-induced, 15-18 h; inhibition, % at 10 µM; actives 3.8% (n = 220,000);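 active = compounds that reduced the stress-induced luciferase reporter signal by more than about 70% of percent inhibition, limit read from the data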;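 note: 0% = tunicamycin plus vehicle and 100% = wells without tunicamycin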
A1 inh: inhibitors of the anti-apoptotic protein A1, read as caspase activation; MEF A1-2A-BIM cells, Caspase-Glo 3/7 luminescence, 3 h; percent of clofoctol response, vehicle zero; caspase activation, % (no concentration beside the values); actives 0.066% (n = 330,000); AID 2462;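 active = over half of replicate activation scores above 10%, or exactly half above 10 with the replicate mean above 10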
CHOP confirm: confirmation of CHOP induction inhibitors; shares compounds with CHOP inhibitor; CHO-CHOP promoter luciferase reporter, tunicamycin-induced, luminescence; inhibition, % at 10 µM; actives 45% (n = 2,100);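 active = mean of three repeat readings of reporter signal inhibition above a set limit, cut at about 70% in these data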;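 note: 0% = tunicamycin plus vehicle and 100% = wells lacking tunicamycin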
UPR CHOP confirm: apoptotic UPR (CHOP) activation, confirmed. AID 463112. CHO-CHOP cells, CHOP-luciferase reporter luminescence; percent of tunicamycin response, DMSO as zero. shares compounds with UPR CHOP act. actives 64% (n = 1,000). activation, % at 10 µM; in the data active = activation above about 33%;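 note: 0% = DMSO wells and 100% = tunicamycin 10 µg/mL wells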
XBP1 UPR conf: confirmation of adaptive unfolded protein response (XBP1) activators; actives 63% (n = 1,000); activation, % at 20 µM; CHO-XBP1 IRE1-XBP1 luciferase reporter, luminescence; shares compounds with UPR XBP1 act;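 active = reporter signal at least 30% of the positive control's activation in two or more of four replicate wells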;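 note: plate controls were DMSO negative control for no effect and tunicamycin 10 µg/mL positive control for full effect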
The depositor's hits bear a star. Shown is part of a subset that was picked to be rich in hits.

`CC(=O)Nc1ccc2nc(NC(=O)c3ccc([N+](=O)[O-])o3)sc2c1` gave UPR CHOP act 61*, UPR XBP1 act 1, A1 inh -6 and UPR CHOP confirm 25.
Screening COc1cccc(Oc2nnnn2-c2ccccc2)c1 returned UPR CHOP act 5, UPR XBP1 act 2, CHOP inhibitor -5 and A1 inh 0.
`CN=C1SC(CC(=O)Nc2ccc(F)cc2F)C(=O)N1/N=C/c1ccc(OC(F)F)c(OC)c1` (configuration not stated) gave UPR CHOP act 30, UPR XBP1 act 201*, CHOP inhibitor 98*, A1 inh 0, CHOP confirm 116* and XBP1 UPR conf 5.
`Cc1ccc(-c2[nH]ncc2/C=N/n2c(COc3ccccc3)nc3ccccc3c2=O)cc1` gave UPR CHOP act 5, UPR XBP1 act 37*, CHOP inhibitor 99*, A1 inh 0, CHOP confirm 108* and XBP1 UPR conf 45*.
Screening CCOC(=O)/C(C#N)=C/c1cc2cc(C)c(C)cc2nc1Cl returned UPR CHOP act 4, UPR XBP1 act -1, CHOP inhibitor -4 and A1 inh -1.
Screening CSc1nccc(-c2nn(-c3ccc(C)cc3)ccc2=O)n1 returned UPR CHOP act 0, UPR XBP1 act 2 and A1 inh 0.
Screening O=[N+]([O-])c1ccc(C=Nc2ccc(Cl)c([N+](=O)[O-])c2)s1 returned UPR CHOP act 61*, UPR XBP1 act -3, CHOP inhibitor -25 and UPR CHOP confirm 49*.
CCN(C(=O)c1ccccc1Cl)c1ccccc1 was read as UPR CHOP act 0, UPR XBP1 act 1, CHOP inhibitor 58 and A1 inh 0.
For Cc1ccccc1-c1nc(S(=O)(=O)c2ccccc2)c(NCCCN2CCOCC2)o1 the results were UPR CHOP act 0, UPR XBP1 act 0 and A1 inh 0.
CCc1nnc(NC(=O)Cn2nc(-c3ccc(OC)c(OC)c3)ccc2=O)s1 was read as UPR CHOP act 1, UPR XBP1 act 3, CHOP inhibitor -9 and A1 inh 1.
For Cc1cccc(NC(=O)/C(C#N)=C/c2cn(CC(=O)NCc3ccco3)c3ccccc23)c1C the results were UPR CHOP act 1, UPR XBP1 act 57*, CHOP inhibitor 109*, A1 inh 0, CHOP confirm 90* and XBP1 UPR conf 168*.
COc1ccc(N2C(=O)CSC23CCCCC3)cc1 was read as UPR CHOP act -2, UPR XBP1 act -1, CHOP inhibitor 7 and A1 inh -1.
Screening O=C(CSc1nc(-c2ccccc2)c(-c2ccccc2)o1)Nc1nnc(-c2ccccc2)s1 returned UPR CHOP act 0, UPR XBP1 act 0, CHOP inhibitor 23 and A1 inh 1.
`O=S(=O)(/N=C(\Sc1ccc(Cl)cc1)c1ccccc1)c1ccccc1` gave UPR CHOP act 21, UPR XBP1 act 43*, CHOP inhibitor 103*, A1 inh 2, CHOP confirm 35 and XBP1 UPR conf 3.
`O=S(=O)(Nc1ccc2oc(-c3ccccc3)nc2c1)c1ccccc1` gave UPR CHOP act 4, UPR XBP1 act 5 and A1 inh -1.
Screening CCOC(=O)c1c(C)[nH]c(C(=O)OCC(=O)N(C)C2CCS(=O)(=O)C2)c1C (configuration not stated) returned UPR CHOP act -2, UPR XBP1 act -3, CHOP inhibitor 5 and A1 inh 0.
`CCOc1cccc(C(=O)Nc2cccc(-c3nnc(-c4ccc(C)cc4)o3)c2)c1` gave UPR CHOP act 136*, UPR XBP1 act 162*, CHOP inhibitor 105*, A1 inh 20*, CHOP confirm 103*, UPR CHOP confirm 54* and XBP1 UPR conf 160*.
Screening Cc1cc(C(=O)OCC(=O)NCCC(C)C)c2ccccc2n1 returned UPR CHOP act -1, UPR XBP1 act 0, CHOP inhibitor 9 and A1 inh -1.
Screening Cc1ccc2nc(SCC(=O)Nc3cc(C(F)(F)F)ccc3N3CCOCC3)[nH]c2c1 returned UPR CHOP act 2, UPR XBP1 act 35*, A1 inh 0, CHOP confirm 10 and XBP1 UPR conf 40*.
Screening COc1cc(SC#N)ccc1N=Cc1c(C)[nH]n(-c2ccc(C)c(C)c2)c1=O returned UPR CHOP act 68*, UPR XBP1 act 54*, CHOP inhibitor 107*, A1 inh 2, UPR CHOP confirm 39* and XBP1 UPR conf 73*.
CC(C)(C)NC(=S)Nc1ccc(Br)cc1 was read as UPR CHOP act 1, UPR XBP1 act 0, CHOP inhibitor 24 and A1 inh 0.
For COc1ccc(C(=O)c2no[n+]([O-])c2C(=O)c2ccc(OC)cc2)cc1 the results were UPR CHOP act -4, UPR XBP1 act -9, CHOP inhibitor 56 and A1 inh 0.
`Cc1cc(N2CCN(C)CC2)ccc1NC(=O)c1cccc(S(=O)(=O)N2CCc3ccccc3C2)c1` gave UPR CHOP act 2, UPR XBP1 act 34*, CHOP inhibitor 104*, A1 inh 0, CHOP confirm -47 and XBP1 UPR conf 4.
COc1ccccc1N1CCN(Cc2ccc(O)c3ncccc23)CC1 was read as UPR CHOP act 113*, UPR XBP1 act 18, CHOP inhibitor 102*, A1 inh 0, CHOP confirm -66 and UPR CHOP confirm 97*.
Screening CC(C)(C)c1ccc(OCC(O)CNC(=O)c2ccccc2C(=O)O)cc1 (configuration not stated) returned UPR CHOP act 3, UPR XBP1 act -3 and A1 inh 0.
Screening COc1ccc(NC(=O)Nc2ccccc2OC)cc1 returned UPR CHOP act 4, UPR XBP1 act 2, CHOP inhibitor 37 and A1 inh 0.
`COc1cccc(C(=O)C(C#N)=C(SC)SC)c1` gave UPR CHOP act 119*, UPR XBP1 act -4, CHOP inhibitor 102*, A1 inh 3, CHOP confirm 118* and UPR CHOP confirm 3.

Screening data deposited in PubChem by several laboratories.
